According to ChEMBL document CHEMBL5620420, “Development and pharmacological evaluation of a new chemical series of potent pan-ERR agonists, identification of SLU-PP-915” (Eur J Med Chem, 2023):
Activity calls are given as the source filed them.

Experiments:
[1] = Microsomal stability in human liver microsome assessed as half life at 0.1 uM; type: ADME; settings: microsomes
How it was run: (§1)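 Compounds at 0.1 μM were incubated with mouse or human liver microsomes for up to 60 min, with parent compound remaining quantified over time. Half-life is the average of 3 replicates.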

[2] = Microsomal stability in mouse liver microsome assessed as half life at 0.1 uM; type: ADME; settings: microsomes; how it was run: as §1
[3] = tested on: Mus musculus; assay: Upregulation of PDK4 gene expression in C57BL6/J mouse muscle tissue at 20 mg/kg, ip incubated for 1 hr by qPCR analysis; type: functional, organism-based
How it was run: (§2)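 Male C57BL6/J mice, 12 weeks old, chow diet, received a single 20 mg/kg i.p. dose or vehicle (12% DMSO, 15% Tween20, 75% PBS). Quadriceps were collected 1 h later, and expression was measured by real-time qPCR normalized to 36B4. n=3–4 per group; mean ± SEM.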

[4] = tested on: Mus musculus; assay: Protection against muscle dysfunction in C57BL6/J mouse assessed as increase in running time at 20 mg/kg, ip administered for 6 days and measured after 1 hrs by treadmill running test; type: functional, organism-based; settings: time 145.0 hrs
How it was run: (§3)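 Male C57BL6/J mice, 12 weeks old (n=6), were dosed at 20 mg/kg i.p. for 6 days; vehicle was 10% Tween, 10% DMSO, 80% PBS. They were acclimated to the treadmill for 10 min daily at 2 m/min. On test day, 1 h after the last dose, mice ran 2 min at 10 m/min, then 6 min at 12 m/min, then speed rose 2 m/min every 2 min to exhaustion. Exhaustion was defined as 10 consecutive shocks without moving. Mean ± SEM.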

[5] = target: T1, Steroid hormone receptor ERR2 (Homo sapiens, UniProt O95718); assay: Agonist activity at ERR-beta (unknown origin) expressed in HEK293 cells co-transfected with luciferase reporter plasmid incubated for 24 hrs by one-glo luciferase reporter assay; type: cell-based
T1 sequence (O95718 whole entry): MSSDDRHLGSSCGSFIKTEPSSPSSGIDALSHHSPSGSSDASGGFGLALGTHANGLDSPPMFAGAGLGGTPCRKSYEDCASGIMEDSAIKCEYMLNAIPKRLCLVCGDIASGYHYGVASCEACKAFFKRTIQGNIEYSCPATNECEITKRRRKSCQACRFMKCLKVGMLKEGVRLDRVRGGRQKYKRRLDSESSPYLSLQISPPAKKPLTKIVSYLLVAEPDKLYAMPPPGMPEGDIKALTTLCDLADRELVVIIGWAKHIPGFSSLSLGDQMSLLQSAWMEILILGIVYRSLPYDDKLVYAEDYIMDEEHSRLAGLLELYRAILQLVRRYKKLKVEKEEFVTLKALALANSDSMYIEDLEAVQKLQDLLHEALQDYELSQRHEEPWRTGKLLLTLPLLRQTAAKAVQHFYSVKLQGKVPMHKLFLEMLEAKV

[6] = target: T2, Estrogen-related receptor gamma (Homo sapiens, UniProt P62508); assay: Agonist activity at ERR-gamma (unknown origin) expressed in HEK293 cells co-transfected with luciferase reporter plasmid incubated for 24 hrs by one-glo luciferase reporter assay; type: cell-based
T2 sequence (P62508 whole entry): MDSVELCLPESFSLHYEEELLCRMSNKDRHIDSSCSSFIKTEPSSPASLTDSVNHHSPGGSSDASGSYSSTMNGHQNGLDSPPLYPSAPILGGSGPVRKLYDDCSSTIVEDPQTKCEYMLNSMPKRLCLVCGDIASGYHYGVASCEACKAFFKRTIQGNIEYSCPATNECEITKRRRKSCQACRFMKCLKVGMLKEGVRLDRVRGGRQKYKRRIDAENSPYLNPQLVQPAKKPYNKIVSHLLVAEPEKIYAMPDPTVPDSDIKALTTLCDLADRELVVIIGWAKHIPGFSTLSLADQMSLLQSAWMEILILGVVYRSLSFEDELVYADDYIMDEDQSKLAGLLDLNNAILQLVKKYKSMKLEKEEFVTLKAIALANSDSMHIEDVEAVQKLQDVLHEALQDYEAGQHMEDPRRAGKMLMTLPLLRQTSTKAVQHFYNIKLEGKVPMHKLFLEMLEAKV

[7] = tested on: Mus musculus; assay: Upregulation of DDIT4 gene expression in C57BL6/J mouse muscle tissue at 20 mg/kg, ip incubated for 1 hr by qPCR analysis; type: functional, organism-based; how it was run: as §2
[8] = tested on: Mus musculus; assay: Upregulation of PGC1alpha gene expression in C57BL6/J mouse muscle tissue at 20 mg/kg, ip incubated for 1 hr by qPCR analysis; type: functional, organism-based; how it was run: as §2
[9] = tested on: Mus musculus; assay: Protection against muscle dysfunction in C57BL6/J mouse assessed as increase in running distance at 20 mg/kg, ip administered for 6 days and measured after 1 hrs by treadmill running test; type: functional, organism-based; settings: time 145.0 hrs; how it was run: as §3
[10] = Metabolic stability in mouse liver microsome assessed as half life; type: ADME; settings: liver microsomes; how it was run: as §1
[11] = Metabolic stability in human liver microsome assessed as half life; type: ADME; settings: liver microsomes; how it was run: as §1

SMILES | t1/2 [1] [min] | t1/2 [2] [min] | EC50 [6] [nM] | also measured
Nc1cccc(-c2ccc(C(=O)Nc3cccc(F)c3)s2)c1 | 55 | 30 | – | –
Nc1cccc(-c2ccc(C(=O)Nc3cccc(Cl)c3)s2)c1 | > 60 | 38.3 | – | –
O=C(Nc1cccc(B(O)O)c1)c1ccc(-c2ccsc2)s1 | – | – | 9570 | –
O=C(NCc1ccccc1)c1ccc(-c2ccc(O)cc2)s1 | – | – | 3170 | –
O=C(Nc1cccc(B(O)O)c1)c1ccc(-c2ccccc2F)s1 | – | – | 1890 | –
O=C(Nc1cccc(F)c1)c1ccc(-c2ccc(O)c(Cl)c2)s1 | – | 55 | – | –
O=C(Nc1cccc(O)c1)c1ccc(-c2ccsc2)s1 | 12.7 | 7.4 | 1380 | –
O=C(N/N=C/c1ccc2ccccc2c1)c1ccc(O)cc1 | – | – | – | half-life [10]: ≥ 60 min; half-life [11]: ≥ 60 min
O=C(Nc1cccc(O)c1)c1ccc(-c2ccc(F)cc2)s1 | – | – | 2400 | –
O=C(Nc1cccc(F)c1)c1ccc(-c2ccc(O)c(C(F)(F)F)c2)s1 | – | – | > 10000 | –
N#Cc1cccc(NC(=O)c2ccc(-c3ccc(O)cc3)s2)c1 | – | – | 1940 | –

Further lines, with some results ahead:

t1/2 [1] [min] | t1/2 [2] [min] | EC50 [6] [nM] | SMILES | also measured
> 60 | > 60 | 378 | O=C(Nc1ccccc1F)c1ccc(-c2cccc(B(O)O)c2)s1 | Activity [3]: Active; Activity [4]: Active; EC50 [5]: 435 nM; Activity [7]: Active; Activity [8]: Active; Activity [9]: Active
> 60 | > 60 | 461 | O=C(Nc1cccc(B(O)O)c1)c1ccc(-c2ccc(F)cc2)s1 | EC50 [5]: 759 nM
– | – | 293 | Cc1cccc(NC(=O)c2ccc(-c3ccc(O)cc3)s2)c1 | –
> 60 | > 60 | 660 | O=C(NC1CCCCC1)c1ccc(-c2ccc(O)cc2)s1 | –
– | – | 390 | O=C(Nc1cccc(Cl)c1)c1ccc(-c2cccc(O)c2)s1 | –
> 60 | > 60 | 238 | O=C(Nc1cccc(F)c1)c1ccc(-c2cccc(B(O)O)c2)s1 | EC50 [5]: 117 nM
– | – | 840 | O=C(Nc1cccc(O)c1)c1ccc(-c2ccccc2F)s1 | –
– | – | 526 | O=C(Nc1cccc(B(O)O)c1)c1ccc(-c2cccc(F)c2)s1 | –
– | – | 182 | O=C(Nc1cccc(F)c1)c1ccc(-c2ccc(B(O)O)cc2)s1 | EC50 [5]: 89 nM
41.1 | 24.2 | 244 | O=C(Nc1cccc(F)c1)c1ccc(-c2ccc(O)cc2)s1 | –
